# Source: ChEMBL document CHEMBL4477177, “Antituberculosis Activity of a Naturally Occurring Flavonoid, Isorhamnetin” (J Nat Prod, 2016)
# Activity calls are given as the source filed them. The calls are words filed in the database; no cut-off is given here.
# How the values were obtained:
# [1] = tested on: Mycobacterium tuberculosis; experiment: Antitubercular activity against XDR Mycobacterium tuberculosis X24 incubated for 1 to 9 days by inverted microscopic analysis; type: functional
# Outline: (§1)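 Bacteria immobilised in 0.5% agarose within microfluidic channels of a 96-well chip. Compound (0–632 μM; rifampicin 0–19.4 μM) supplied in Middlebrook 7H9 with 10% OADC and allowed to diffuse in. Incubated at 37 °C; channel boundary imaged by inverted microscopy (40×) at 1, 3, 5, 7 and 9 days. MIC90 taken as lowest concentration giving 90% growth inhibition. Triplicate.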
# [2] = Cytotoxicity against mouse NIH/3T3 cells assessed as cell survival rate at 16 uM after 24 hrs by MTT assay; type: cell-based, NIH3T3; details: read-out: Survival
# Outline: (§2)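 Cells treated for 24 h with test agent (0–400 μM) or rifampicin (0–16 μM), then MTT assay. Survival taken as A570 of treated cells over A570 of untreated cells, as a percentage. Average of triplicates from three independent experiments.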
# [3] = Cytotoxicity against human MRC5 cells assessed as cell survival rate at 16 uM after 24 hrs by MTT assay; type: cell-based; details: read-out: Survival; outline: as §2
# [4] = tested on: Mycobacterium tuberculosis; experiment: Antitubercular activity against XDR Mycobacterium tuberculosis X59 incubated for 1 to 9 days by inverted microscopic analysis; type: functional; outline: as §1
# [5] = tested on: Mycobacterium tuberculosis; experiment: Antitubercular activity against MDR Mycobacterium tuberculosis X23 incubated for 1 to 9 days by inverted microscopic analysis; type: functional
# [6] = tested on: Mycobacterium tuberculosis; experiment: Antitubercular activity against Mycobacterium tuberculosis H37Rv P887 incubated for 1 to 9 days by inverted microscopic analysis; type: functional; outline: as §1
# [7] = Cytotoxicity against human HaCaT cells assessed as cell survival rate at 16 uM after 24 hrs by MTT assay; type: cell-based; details: read-out: Survival; outline: as §2
# [8] = target: MAP kinase p38 (Homo sapiens) (UniProt O15264+Q15759+Q16539+P53778); experiment: Binding affinity to human C-terminally His-tagged p38 expressed in Escherichia coli BL21 by fluorescence quenching based spectrofluorometric analysis
# Outline: (§3)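 C-terminally His6-tagged ERK1 or p38 MAPK expressed in E. coli and purified. Protein at 10 μM in 50 mM sodium phosphate, 100 mM NaCl, pH 8.0, titrated with ligand to 1:10 protein:ligand. Excitation 290 nm, emission 290–500 nm. Binding constant K derived from fluorescence quenching.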
# [9] = target: Mitogen-activated protein kinase 3 (Homo sapiens) (UniProt P27361); experiment: Binding affinity to human ERK1 expressed in Escherichia coli BL21 by fluorescence quenching based spectrofluorometric analysis; outline: as §3
# Sequence of Mitogen-activated protein kinase 3 (Homo sapiens) (P27361 whole entry): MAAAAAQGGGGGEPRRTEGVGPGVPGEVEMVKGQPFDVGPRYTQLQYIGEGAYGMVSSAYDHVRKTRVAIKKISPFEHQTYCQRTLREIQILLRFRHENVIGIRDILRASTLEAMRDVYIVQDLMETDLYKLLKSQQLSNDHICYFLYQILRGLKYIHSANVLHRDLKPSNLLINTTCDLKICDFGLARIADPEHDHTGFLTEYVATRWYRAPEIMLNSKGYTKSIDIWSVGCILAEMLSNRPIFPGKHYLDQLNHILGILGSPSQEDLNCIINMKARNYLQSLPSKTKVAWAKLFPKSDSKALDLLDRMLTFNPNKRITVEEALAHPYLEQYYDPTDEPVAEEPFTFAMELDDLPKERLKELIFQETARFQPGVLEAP
# [10] = Lipophilicity, logP of the compound; type: physicochemical; details: octanol/water
# [11] = tested on: Mycobacterium tuberculosis; experiment: Antitubercular activity against Mycobacterium tuberculosis H37Rv ATCC 27294 incubated for 7 days by resazurin assay; type: functional; details: H37Rv ATCC 27294, 168 h
Compound,MIC90 [1],"viability at 24 h, 16 µM [2] [%]","viability at 24 h, 16 µM [3] [%]",MIC90 [4],MIC90 [5],MIC90 [6] [µM],"viability at 24 h, 16 µM [7] [%]",K [8] [×10⁵ /M],K [9] [×10⁵ /M],logP [10],MIC [11] [µM]
CO[C@H]1/C=C/O[C@@]2(C)Oc3c(C)c(O)c4c(O)c(c(/C=N/N5CCN(C)CC5)c(O)c4c3C2=O)NC(=O)/C(C)=C\C=C\[C@H](C)[C@H](O)[C@@H](C)[C@@H](O)[C@@H](C)[C@H](OC(C)=O)[C@@H]1C [RIFAMPIN],inactive,62,53,inactive,inactive,0.61,55,–,–,–,–
O=c1c(O)c(-c2ccc(O)c(O)c2)oc2cc(O)cc(O)c12 [QUERCETIN],–,–,–,–,–,–,–,9.87,5.62,1.63,> 827
O=c1cc(-c2ccc(O)c(O)c2)oc2cc(O)cc(O)c12 [LUTEOLIN],–,–,–,–,–,–,–,–,–,–,827
